Source: ChEMBL document CHEMBL4373685, “High affinity rigidified AT2 receptor ligands with indane scaffolds” (Medchemcomm, 2019)
pKi: −log10 of the molar value. Values belong to the compound of their own block, whether it stands above or below them. Calls of active or inactive are those of the source. No cut-off for these calls is given here.

How the values were obtained:
[1] = Displacement of [125I]-Ang2 from AT2 receptor in porcine uterine myometrial membranes after 1.5 hrs by gamma scintillation gamma scintillation counting analysis; design: species or system Sus scrofa
Outline: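 Pig uterine myometrial membranes (10 mg original tissue per tube) with 1 μM losartan to block AT1. Incubated 25 °C for 1.5 h, then filtered and counted by γ-counter. Nonspecific binding with 1 μM Ang II.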

NG108-15 [2] = test: Agonist activity at AT2 receptor in mouse/rat NG108-15 cells assessed as neurite growth at 10 nM after 3 days by phase contrast microscopic analysis; format: cell-based
Outline: (§1)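 NG108-15 neuroblastoma x glioma cells, passages 18–25, in DMEM with 10% FBS and HAT at 37 °C, 7% CO2. Seeded at 3.6 × 10^4 cells per 35 mm dish. Dosed once daily for 3 days starting 24 h after plating; where used, 10 μM PD 123319 was added 30 min before compound. On day 4, phase-contrast micrographs were taken. Cells with a neurite longer than the cell body were scored as % of at least 400 cells. Three independent experiments in duplicate, two-way ANOVA.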

NG108-15 [3] = test: Agonist activity at AT2 receptor in mouse/rat NG108-15 cells assessed as neurite growth at 10 nM after 3 days in presence of PD123319 by phase contrast microscopic analysis; format: cell-based; outline: as §1
NG108-15 [4] = test: Antagonist activity at AT2 receptor in mouse/rat NG108-15 cells assessed as inhibition of angiotensin-2 induced neurite growth at 100 nM after 3 days in presence of angiotensin-2 by phase contrast microscopic analysis; format: cell-based
Outline: (§2)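 NG108-15 cells seeded at 3.6 × 10^4 per 35 mm dish. Compound given once daily for 3 days, starting 24 h after plating, 30 min before 100 nM Ang II. On day 4, phase-contrast micrographs were taken. Cells bearing a neurite longer than the cell body were counted as % of at least 400 cells. Three independent experiments in duplicate, two-way ANOVA.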

NG108-15 [5] = test: Antagonist activity at AT2 receptor in mouse/rat NG108-15 cells assessed as inhibition of angiotensin-2 induced neurite growth at 10 nM after 3 days in presence of angiotensin-2 by phase contrast microscopic analysis; format: cell-based; outline: as §2

pKi [1]: 8.55
Compound: CCCCOC(=O)NS(=O)(=O)c1ccc2c(c1-c1ccc(Cn3ccnc3)cc1)CCC2C(C)C (single isomer, unassigned; (+)) [listing 1 of 2 here]

pKi [1]: 8.49
Compound: CCCCOC(=O)NS(=O)(=O)c1cc2c(cc1-c1cccc(Cn3ccnc3)c1)CCC2C(C)C (single isomer, unassigned; (+)) [listing 1 of 2 here]

pKi [1]: 8.66
Compound: CCCCOC(=O)NS(=O)(=O)c1cc2c(cc1-c1ccc(Cn3ccnc3)cc1)CCC2C(C)C (single isomer, unassigned; (+)) [listing 1 of 2 here]

Compound: CCCCOC(=O)NS(=O)(=O)c1cc2c(cc1-c1ccc(Cn3ccnc3)cc1)CCC2C(C)C (single isomer, unassigned; (+)) [listing 2 of 2 here]
Activity (NG108-15 [2]): Active
Activity (NG108-15 [3]): inactive

Compound: CCCCOC(=O)NS(=O)(=O)c1cc2c(cc1-c1cccc(Cn3ccnc3)c1)CCC2C(C)C (single isomer, unassigned; (+)) [listing 2 of 2 here]
inhibition (NG108-15 [4]): Active
inhibition (NG108-15 [5]): Active

Compound: CCCCOC(=O)NS(=O)(=O)c1ccc2c(c1-c1ccc(Cn3ccnc3)cc1)CCC2C(C)C (single isomer, unassigned; (+)) [listing 2 of 2 here]
inhibition (NG108-15 [4]): Active
inhibition (NG108-15 [5]): Active

pKi [1]: 6.89
Compound: CCCCOC(=O)NS(=O)(=O)c1ccc2c(c1-c1ccc(Cn3ccnc3)cc1)CCC2C(C)C (single isomer, unassigned; (-)) [listing 1 of 2 here]

pKi [1]: 6.65
Compound: CCCCOC(=O)NS(=O)(=O)c1ccc2c(c1-c1cccc(Cn3ccnc3)c1)CCC2C(C)C (single isomer, unassigned; (-)) [listing 1 of 2 here]

pKi [1]: 8.15
Compound: CCCCOC(=O)NS(=O)(=O)c1cc2c(cc1-c1cccc(Cn3ccnc3)c1)CCC2C(C)C (single isomer, unassigned; (-)) [listing 1 of 2 here]

pKi [1]: 8.23
Compound: CCCCOC(=O)NS(=O)(=O)c1cc2c(cc1-c1ccc(Cn3ccnc3)cc1)CCC2C(C)C (single isomer, unassigned; (-)) [listing 1 of 2 here]

Compound: CCCCOC(=O)NS(=O)(=O)c1cc2c(cc1-c1ccc(Cn3ccnc3)cc1)CCC2C(C)C (single isomer, unassigned; (-)) [listing 2 of 2 here]
Activity (NG108-15 [2]): Active
Activity (NG108-15 [3]): inactive

Compound: CCCCOC(=O)NS(=O)(=O)c1cc2c(cc1-c1cccc(Cn3ccnc3)c1)CCC2C(C)C (single isomer, unassigned; (-)) [listing 2 of 2 here]
Activity (NG108-15 [2]): Active
Activity (NG108-15 [3]): inactive

Compound: CCCCOC(=O)NS(=O)(=O)c1ccc2c(c1-c1ccc(Cn3ccnc3)cc1)CCC2C(C)C (single isomer, unassigned; (-)) [listing 2 of 2 here]
Activity (NG108-15 [2]): Active
Activity (NG108-15 [3]): inactive

Compound: CCCCOC(=O)NS(=O)(=O)c1ccc2c(c1-c1cccc(Cn3ccnc3)c1)CCC2C(C)C (single isomer, unassigned; (-)) [listing 2 of 2 here]
inhibition (NG108-15 [4]): Active
inhibition (NG108-15 [5]): Active

pKi [1]: 7.27
Compound: CCCCOC(=O)NS(=O)(=O)c1ccc2c(c1-c1cccc(Cn3ccnc3)c1)CCC2C(C)C (stereo in doubt; 8b) [listing 1 of 2 here]

Compound: CCCCOC(=O)NS(=O)(=O)c1ccc2c(c1-c1cccc(Cn3ccnc3)c1)CCC2C(C)C (stereo in doubt; 8b) [listing 2 of 2 here]
inhibition (NG108-15 [4]): Active
inhibition (NG108-15 [5]): Active
